Measured values from ChEMBL document CHEMBL3877241 (J Med Chem, 2016).
Calls of active or inactive are those of the source. No cut-off for these calls is given here.

Assays:
[1] = target: Tyrosine-protein kinase JAK1 (Homo sapiens) (UniProt P23458); test: Inhibition of JAK1 (unknown origin) at 0.1 uM preincubated for 20 mins followed by [33P]ATP addition measured after 120 mins by Hotspot assay relative to control
In short: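 Radiometric HotSpot kinase assay. Buffer: 20 mM HEPES pH 7.5, 10 mM MgCl2, 1 mM EGTA, 0.02% Brij35, 0.02 mg/mL BSA, 0.1 mM Na3VO4, 2 mM DTT, 1% DMSO. Compound added about 20 min before ATP/[33P]ATP (10 μM final). Reactions run 120 min at 25 °C, spotted on P81 filters and washed in phosphoric acid. Activity expressed relative to DMSO after background subtraction. Single-concentration panel at 100 nM in duplicate.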

[2] = target: Histone deacetylase 4 (Homo sapiens) (UniProt P56524); test: Inhibition of human recombinant N-terminal GST-tagged C-terminal His-tagged HDAC4 (627 to 1084 residues) expressed in insect cells at 10 uM preincubated with enzyme followed by acetyl-Lys(trifluoroacetyl)-AMC substrate addition measured after 2 hrs by fluorescence assay relative to control
In short: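 HDAC enzyme in 50 mM Tris-HCl pH 8.0, 137 mM NaCl, 2.7 mM KCl, 1 mM MgCl2 was pre-incubated with compound dosed from DMSO. The reaction was started with the class IIa substrate acetyl-Lys(trifluoroacetyl)-AMC and run 2 h at 30 °C. Developer with trichostatin A stopped it, and fluorescence (Ex/Em 360/460 nm) was read at plateau. Single test concentration 10 µM.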

[3] = target: T1, Tyrosine-protein kinase JAK2 (Homo sapiens, UniProt O60674); test: Inhibition of human JAK2 JH1 catalytic domain (A829 to G1132 residues) expressed in mammalian expression system assessed as residual activity at 100 nM by KINOMEScan assay relative to control
In short: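 DiscoveRx KINOMEscan competition binding against ATP sites in a 97-kinase panel, with compound at 100 nM. Binding reported as % of control.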

[4] = target: Phosphatidylinositol 4,5-bisphosphate 3-kinase catalytic subunit gamma isoform (Homo sapiens, UniProt P48736); test: Inhibition of human PI3Kgamma (S144 to A1102 residues) expressed in mammalian expression system assessed as residual activity at 100 nM by KINOMEScan assay relative to control
In short: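 DiscoveRx competition-binding panel of 97 kinases, measuring binding to the kinase ATP site rather than catalytic turnover. The test compound was run at a single 100 nM concentration. Results are given as % of control binding.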

[5] = system: Mast/stem cell growth factor receptor Kit (Homo sapiens), P10721 [V559D,T670I]; test: Inhibition of human KIT (Y545 to D952 residues) V559D/T670I double mutant expressed in bacterial expression system assessed as residual activity at 100 nM by KINOMEScan assay relative to control
In short: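 Done by DiscoveRx as an ATP-site binding panel covering 97 kinases across the kinome. It measures binding rather than inhibition of phosphate transfer. The compound was tested at 100 nM, and the result is expressed as percent of control binding.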

[6] = Antiproliferative activity against human PC3 cells after 72 hrs by MTT assay; type: functional, cell-based; details: PC-3, 72 h
[7] = Growth inhibition of human HL60 cells at 4 uM relative to control; type: functional; details: HL-60, read-out: GI
[8] = Antiproliferative activity against human KMS-12-BM cells after 48 hrs by CellTiter-Glo assay; type: functional, cell-based
[9] = Antiproliferative activity against human OPM2 cells after 48 hrs by CellTiter-Glo assay; type: functional, cell-based; details: OPM-2, 48 h
In short: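 OPM2 grown in RPMI 1640 with 10% FBS and penicillin/streptomycin at 37 °C, 5% CO2. Treated at 25,000 cells/well in triplicate for 48 h. Viability read by CellTiter-Glo luminescence. IC50 taken from a sigmoidal fit of % viability vs log concentration.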

[10] = Antiproliferative activity against human KHYG cells after 48 hrs by CellTiter-Glo assay; type: functional, cell-based
[11] = target: T1, Tyrosine-protein kinase JAK2; test: Inhibition of JAK2 in IL-6-stimulated human KMS-12-BM cells assessed as suppression of STAT3 phosphorylation at TY705 residue at 1.5 uM pretreated for 3 hrs followed by IL-6 stimulation by immunoblot method
In short: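 Cells (at least 3x10^6 per condition; KMS-12-BM or MOLM-14) pretreated with compound for 3 h, then stimulated with IL-6 10 ng/mL for 15 min. Cells lysed, equal protein run on SDS-PAGE and transferred to PVDF. Immunoblotted for p-STAT3 (Tyr705), with membranes re-probed for total STAT3. Reference JAK2 inhibitor control at 2 µM (KMS-12-BM) or 0.1 µM (MOLM-14).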

MOLM-14 [12] = test: Induction of apoptosis in human MOLM14 cells assessed as live cells at 1.5 uM after 48 hrs by Annexin-V FITC/propidium iodide staining based flow cytometry (reference value: 94 to 94.1%); type: functional
MOLM-14 [13] = test: Induction of apoptosis in human MOLM14 cells assessed as early apoptotic cells at 1.5 uM after 48 hrs by Annexin-V FITC/propidium iodide staining based flow cytometry (reference value: 3.6 to 3.7%); type: functional
[14] = Half life in rat liver microsomes at 3 uM preincubated for 5 mins followed by NADPH addition by LC-MS/MS analysis; type: ADME
In short: (§1)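 Male and female rat liver microsomes (0.3 mg protein/mL final) with compound at 3 μM final in 0.1 M phosphate buffer pH 7.4. Preincubated 5 min at 37 °C, then started with NADPH (1 mM final). Sampled at 0, 5, 10, 15, 30 and 45 min and quenched with cold acetonitrile containing internal standard. Read by LC-MS/MS; run in triplicate; midazolam (3 μM) as positive control.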

[15] = Apparent intrinsic clearance in rat liver microsomes at 3 uM preincubated for 5 mins followed by NADPH addition measured after 45 mins by LC-MS/MS analysis; type: ADME; details: read-out: CLH(app); in short: as §1

T1 sequence (O60674 whole entry, the tested form may be a part): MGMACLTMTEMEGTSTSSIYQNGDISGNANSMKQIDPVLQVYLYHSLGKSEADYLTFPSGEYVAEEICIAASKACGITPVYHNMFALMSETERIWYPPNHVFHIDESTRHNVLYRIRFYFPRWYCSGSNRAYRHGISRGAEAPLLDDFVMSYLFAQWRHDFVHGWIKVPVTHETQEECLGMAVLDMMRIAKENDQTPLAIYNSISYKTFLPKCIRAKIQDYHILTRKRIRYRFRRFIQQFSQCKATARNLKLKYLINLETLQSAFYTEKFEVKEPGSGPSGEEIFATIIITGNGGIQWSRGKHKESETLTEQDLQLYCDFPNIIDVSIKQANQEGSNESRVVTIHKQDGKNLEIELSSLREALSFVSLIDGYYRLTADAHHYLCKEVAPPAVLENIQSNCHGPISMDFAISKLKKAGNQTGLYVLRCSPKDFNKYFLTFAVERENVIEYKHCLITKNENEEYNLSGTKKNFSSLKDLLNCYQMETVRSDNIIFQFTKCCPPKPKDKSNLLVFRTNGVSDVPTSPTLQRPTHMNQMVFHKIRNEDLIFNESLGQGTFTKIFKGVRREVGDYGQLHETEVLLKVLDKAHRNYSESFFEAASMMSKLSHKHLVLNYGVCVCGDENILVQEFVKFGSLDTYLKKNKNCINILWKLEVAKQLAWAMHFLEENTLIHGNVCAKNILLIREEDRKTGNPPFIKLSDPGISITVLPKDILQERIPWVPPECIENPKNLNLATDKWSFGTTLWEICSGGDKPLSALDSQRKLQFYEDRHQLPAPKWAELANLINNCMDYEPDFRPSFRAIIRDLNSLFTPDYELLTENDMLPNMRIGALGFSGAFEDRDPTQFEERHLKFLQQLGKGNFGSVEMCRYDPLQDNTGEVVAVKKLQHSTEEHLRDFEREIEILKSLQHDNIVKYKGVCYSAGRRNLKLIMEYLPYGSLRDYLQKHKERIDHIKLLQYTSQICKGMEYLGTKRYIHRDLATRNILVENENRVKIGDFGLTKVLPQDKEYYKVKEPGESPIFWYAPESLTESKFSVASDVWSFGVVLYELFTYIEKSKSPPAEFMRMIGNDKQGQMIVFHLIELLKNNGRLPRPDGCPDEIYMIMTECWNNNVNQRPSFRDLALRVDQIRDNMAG
Sequence of Phosphatidylinositol 4,5-bisphosphate 3-kinase catalytic subunit gamma isoform (P48736 whole entry, looked up, the tested form may be a part, canonical isoform): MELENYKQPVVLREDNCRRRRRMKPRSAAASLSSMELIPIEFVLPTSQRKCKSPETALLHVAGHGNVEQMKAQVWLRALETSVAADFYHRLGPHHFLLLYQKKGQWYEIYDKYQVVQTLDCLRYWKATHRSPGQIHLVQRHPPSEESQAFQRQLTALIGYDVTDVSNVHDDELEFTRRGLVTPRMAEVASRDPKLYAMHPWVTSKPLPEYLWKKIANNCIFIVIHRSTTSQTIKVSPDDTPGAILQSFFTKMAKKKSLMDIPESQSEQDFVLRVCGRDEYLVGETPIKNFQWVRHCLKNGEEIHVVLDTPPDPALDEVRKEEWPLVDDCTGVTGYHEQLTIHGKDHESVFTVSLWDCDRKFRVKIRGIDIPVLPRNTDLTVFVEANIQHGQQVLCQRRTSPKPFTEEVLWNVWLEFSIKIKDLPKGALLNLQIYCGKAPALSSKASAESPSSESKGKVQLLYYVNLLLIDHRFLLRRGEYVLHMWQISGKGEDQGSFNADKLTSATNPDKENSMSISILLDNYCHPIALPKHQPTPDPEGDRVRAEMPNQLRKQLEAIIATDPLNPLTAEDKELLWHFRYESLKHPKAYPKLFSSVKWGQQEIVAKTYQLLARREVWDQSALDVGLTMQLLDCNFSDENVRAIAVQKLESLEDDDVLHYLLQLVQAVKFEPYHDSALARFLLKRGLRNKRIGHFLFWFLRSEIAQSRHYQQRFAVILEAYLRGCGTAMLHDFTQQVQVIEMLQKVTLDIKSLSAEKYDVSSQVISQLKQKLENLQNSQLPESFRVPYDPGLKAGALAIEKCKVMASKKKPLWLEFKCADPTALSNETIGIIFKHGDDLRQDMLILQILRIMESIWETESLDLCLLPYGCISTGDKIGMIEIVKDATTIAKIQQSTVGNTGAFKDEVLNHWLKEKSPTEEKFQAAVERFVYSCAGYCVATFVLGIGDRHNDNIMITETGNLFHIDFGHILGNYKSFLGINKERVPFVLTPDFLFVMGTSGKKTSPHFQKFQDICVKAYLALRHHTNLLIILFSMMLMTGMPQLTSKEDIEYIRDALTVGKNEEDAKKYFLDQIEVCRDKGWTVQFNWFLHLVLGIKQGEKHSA
Sequence of Histone deacetylase 4 (Homo sapiens) (P56524 whole entry, the tested form may be a part): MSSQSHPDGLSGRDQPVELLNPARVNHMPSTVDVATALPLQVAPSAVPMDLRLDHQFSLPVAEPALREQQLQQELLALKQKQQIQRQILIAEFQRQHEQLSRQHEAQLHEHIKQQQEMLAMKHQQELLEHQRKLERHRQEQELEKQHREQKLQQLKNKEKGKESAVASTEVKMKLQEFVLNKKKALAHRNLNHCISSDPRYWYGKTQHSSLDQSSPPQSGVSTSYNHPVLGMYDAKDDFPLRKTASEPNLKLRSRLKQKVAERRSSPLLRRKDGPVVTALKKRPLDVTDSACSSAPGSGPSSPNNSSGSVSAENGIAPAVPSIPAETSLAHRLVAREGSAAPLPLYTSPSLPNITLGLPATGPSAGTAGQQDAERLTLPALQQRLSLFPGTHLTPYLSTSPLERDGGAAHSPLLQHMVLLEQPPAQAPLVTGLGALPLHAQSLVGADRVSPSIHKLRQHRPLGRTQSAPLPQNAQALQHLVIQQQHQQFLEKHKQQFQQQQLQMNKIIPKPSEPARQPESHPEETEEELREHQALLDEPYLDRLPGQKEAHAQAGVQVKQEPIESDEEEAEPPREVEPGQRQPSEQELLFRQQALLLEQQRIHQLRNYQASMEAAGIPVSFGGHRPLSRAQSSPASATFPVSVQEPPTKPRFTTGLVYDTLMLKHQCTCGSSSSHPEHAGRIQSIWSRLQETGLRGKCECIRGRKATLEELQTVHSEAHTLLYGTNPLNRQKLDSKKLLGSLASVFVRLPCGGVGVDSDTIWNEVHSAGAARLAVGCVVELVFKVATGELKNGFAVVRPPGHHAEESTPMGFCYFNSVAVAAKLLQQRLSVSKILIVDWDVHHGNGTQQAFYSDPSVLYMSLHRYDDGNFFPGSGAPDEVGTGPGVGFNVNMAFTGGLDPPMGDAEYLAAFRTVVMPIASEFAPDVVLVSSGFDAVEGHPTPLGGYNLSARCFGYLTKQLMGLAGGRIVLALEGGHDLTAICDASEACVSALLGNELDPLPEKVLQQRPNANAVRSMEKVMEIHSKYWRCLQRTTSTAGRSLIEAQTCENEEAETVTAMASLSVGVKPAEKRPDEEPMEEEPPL
Sequence of Tyrosine-protein kinase JAK1 (Homo sapiens) (P23458 whole entry): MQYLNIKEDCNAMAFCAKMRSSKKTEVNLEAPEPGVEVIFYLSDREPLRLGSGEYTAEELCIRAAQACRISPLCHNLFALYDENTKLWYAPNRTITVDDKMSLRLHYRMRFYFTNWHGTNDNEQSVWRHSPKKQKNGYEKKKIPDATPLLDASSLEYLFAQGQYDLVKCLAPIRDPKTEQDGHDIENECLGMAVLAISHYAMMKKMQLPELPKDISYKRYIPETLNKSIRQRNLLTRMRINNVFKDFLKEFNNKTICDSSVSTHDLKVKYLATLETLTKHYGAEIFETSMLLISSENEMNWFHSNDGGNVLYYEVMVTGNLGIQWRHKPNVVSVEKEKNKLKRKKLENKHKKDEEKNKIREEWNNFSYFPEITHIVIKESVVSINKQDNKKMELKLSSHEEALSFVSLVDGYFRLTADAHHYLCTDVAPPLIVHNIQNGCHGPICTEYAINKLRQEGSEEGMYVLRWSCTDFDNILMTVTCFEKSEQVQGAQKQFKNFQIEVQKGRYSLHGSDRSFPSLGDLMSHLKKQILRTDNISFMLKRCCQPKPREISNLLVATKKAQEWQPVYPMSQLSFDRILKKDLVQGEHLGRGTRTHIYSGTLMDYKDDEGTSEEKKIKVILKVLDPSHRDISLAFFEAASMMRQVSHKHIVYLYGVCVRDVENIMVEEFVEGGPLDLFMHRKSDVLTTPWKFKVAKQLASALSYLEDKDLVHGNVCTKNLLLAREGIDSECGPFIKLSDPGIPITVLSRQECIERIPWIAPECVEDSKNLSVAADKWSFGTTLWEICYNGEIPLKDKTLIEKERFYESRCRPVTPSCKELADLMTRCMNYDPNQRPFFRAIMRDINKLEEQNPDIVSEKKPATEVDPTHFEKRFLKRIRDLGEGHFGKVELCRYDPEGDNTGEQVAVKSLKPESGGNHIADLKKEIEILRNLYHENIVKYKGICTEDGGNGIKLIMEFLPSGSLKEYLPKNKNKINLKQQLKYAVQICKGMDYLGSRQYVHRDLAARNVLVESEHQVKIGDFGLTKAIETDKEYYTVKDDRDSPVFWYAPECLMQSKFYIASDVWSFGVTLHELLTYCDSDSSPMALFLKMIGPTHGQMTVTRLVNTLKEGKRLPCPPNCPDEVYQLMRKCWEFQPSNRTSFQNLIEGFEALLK

Molecule `O=C(CCCCCCOc1ccc2cc1COC/C=C/COCc1cccc(c1)-c1ccnc(n1)N2)NO` has an inhibition [1] of 8.7%, an inhibition [2] of 8.6% and an Activity [3] of 0%. The Activity [4] was 5.7%, the Activity [5] was 31% and the IC50 [6] was 1700 nM. The inhibition of growth at 4 µM [7] was 47%, the IC50 [8] was 2110 nM and the IC50 [9] was 2050 nM. For the same molecule, the IC50 [10] was 1090 nM, the inhibition [11] was “Active” and the Activity (MOLM-14 [12]) was 74.1%. For the same molecule, the Activity (MOLM-14 [13]) was 12.7%, the half-life at 3 µM [14] was 17.3 to 26.3 min and the CLint scaled at 3 µM [15] was 178 to 272 mL/min/kg.
